One test deals with MDA-MB-231. Kind of test: Cytotoxicity against human MDA-MB-231 cells by MTT assay. It is filed as functional, cell-based. The method, boiled down:
(§1)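 Cells grown in DMEM with 10% FBS and antibiotics at 37 °C, 5% CO2, seeded ~5000/well; compound in DMSO added after 24 h, 72 h exposure. MTT (1 mg/mL final, serum- and phenol-red-free DMEM) 4 h, formazan dissolved in 2-propanol, OD 550 nm (ref 690 nm). IC50 = concentration halving OD vs untreated; mean of three independent experiments with SD; doxorubicin positive control.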
Background: Tetrazolium assays rely on reduction of a dye to a coloured formazan, in cell work by metabolically active cells.

The subject of the next test is HT-29. Put plainly: Cytotoxicity against human HT29 cells by MTT assay. In kind it is functional, cell-based. An outline of the steps: as §1
The test system of test [1] is HT-1080. Kind of test: Cytotoxicity against human HT1080 cells by MTT assay. In kind it is functional, cell-based. An outline of the steps: as §1
In test [2] the test system is HT-1080. Kind of test: Induction of apoptosis in human HT1080 cells by flow cytometer. In kind it is functional. An outline of the steps: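 HT-1080 cells incubated 36 h, ethanol-fixed (50%) and stained with RNase-containing propidium iodide; apoptosis estimated by flow cytometry as sub-diploid peak in DNA-content histogram, expressed as percentage of total events collected.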
(In flow cytometry, cells or beads pass a laser one at a time.)

The test system of test [3] is HT-1080. Put plainly: Cell cycle arrest in human HT1080 cells by accumulation at G0/G1 phase at 5 uM after 36 hrs. In kind it is functional. The method, boiled down: (§2)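 HT-1080 fibrosarcoma cells exposed 36 h, then trypsinized, PBS-washed, fixed in 50% ethanol and stained with propidium iodide containing RNase; DNA content measured by flow cytometry and cell-cycle phase distribution (G0/G1, S, G2/M) determined from DNA histograms.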

Test [4] concerns HT-1080. Put plainly: Cell cycle arrest in human HT1080 cells by accumulation at S phase at 5 uM after 36 hrs. In kind it is functional. The method, boiled down:
as §2

In test [5] the test system is HT-1080. Kind of test: Cell cycle arrest in human HT1080 cells by accumulation at G2/M phase at 5 uM after 36 hrs. In kind it is functional. An outline of the steps:
as §2

The subject of test [6] is HT-1080. Kind of test: Inhibition of tubulin polymerization in human HT1080 cells after 36 hrs by Western analysis. In kind it is functional, cell-based. The method, boiled down: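 Cells lysed in 20 mM Tris-HCl pH 6.8, 1 mM MgCl2, 2 mM EGTA, 0.5% NP-40 with protease/phosphatase inhibitors; spun 13,000 × g 10 min to separate soluble from polymerized tubulin pellet; fractions run on 10% SDS-PAGE, anti-α-tubulin Western blot.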

SMILES strings stand for the structures.

As usually defined, the IC50 is the point on the concentration scale where inhibition reaches its midpoint.

As to `Nn1c(-c2ccc(Cl)cc2)nc2c(-c3ccc(Cl)cc3)nc3ccccc3c2c1=O`, the figures for the IC50 with MDA-MB-231, in the test on HT-29 and in the test with HT-1080 [1] were 55.3 µM, 18.1 µM and 6.84 µM, respectively.

As for `Nn1c(-c2ccccc2)nc2c(-c3ccc(Cl)cc3)nc3ccccc3c2c1=O`, the IC50 with MDA-MB-231 was over 100 µM; with HT-29, over 100 µM; in the test on HT-1080 [1] it was 23 µM.

For `Nn1c(-c2ccccc2)nc2c(-c3ccc(Br)cc3)nc3ccc(Cl)cc3c2c1=O`, the Activity came to 5.51% in the test on HT-1080 [2], 45.78% in the test with HT-1080 [3], 28% in the test with HT-1080 [4] and 26.22% in the test on HT-1080 [5]. Also, the results for the IC50 with MDA-MB-231, in the test on HT-29 and in the test with HT-1080 [1] were 13.7 µM, 2.14 µM and 1.48 µM, respectively.

Regarding `Nn1c(-c2ccc(Cl)cc2)nc2c(-c3ccc(Br)cc3)nc3ccc(Cl)cc3c2c1=O`, the Activity with HT-1080 [2] was 9.14%; in the test with HT-1080 [3] it was 49.76%; in the test with HT-1080 [4], 22.48%; in the test on HT-1080 [5], 27.75%. The IC50 in the test with MDA-MB-231 came to 2.89 µM; with HT-29 it was 2.82 µM; with HT-1080 [1] it was 1.84 µM.

For `Nn1c(-c2ccc(Cl)cc2)nc2c(-c3ccc(Br)cc3)nc3ccccc3c2c1=O`, the IC50 with MDA-MB-231 came out at 34.2 µM; in the test with HT-29 it was 23.2 µM; with HT-1080 [1], 10.8 µM.

`Cc1nc2c(-c3ccc(Cl)cc3)nc3ccc(Cl)cc3c2c(=O)n1N`: the values for the IC50 with MDA-MB-231, in the test with HT-29 and in the test with HT-1080 [1] were over 100 µM, 52 µM and 34.3 µM, respectively.

As to `Cc1nc2c(-c3ccc(Cl)cc3)nc3ccccc3c2c(=O)n1N`, the IC50 in the test with MDA-MB-231, in the test on HT-29 and in the test on HT-1080 [1] was over 100 µM throughout.

For the compound `Cc1nc2c(-c3ccc(Br)cc3)nc3ccccc3c2c(=O)n1N`, the IC50 is over 100 µM with MDA-MB-231, 77.8 µM in the test on HT-29 and 44.8 µM with HT-1080 [1].

Take `Nn1c(-c2ccccc2)nc2c(-c3ccc(Br)cc3)nc3ccccc3c2c1=O`: the IC50 in the test on MDA-MB-231 is over 100 µM; with HT-29, 89.9 µM; in the test with HT-1080 [1], 47.4 µM.

Regarding `Nn1c(-c2ccc(Cl)cc2)nc2c(-c3ccc(Cl)cc3)nc3ccc(Cl)cc3c2c1=O`, the Activity with HT-1080 [2] is 7.62%; with HT-1080 [3], 57.25%; in the test with HT-1080 [6], “Dose-dependent effect”; with HT-1080 [4], 11.26%; with HT-1080 [5], 31.49%. Besides, the IC50 turned out to be 1.82 µM in the test on MDA-MB-231, 1.97 µM with HT-29 and 1.23 µM with HT-1080 [1].

With `COc1cccc2c1C(=O)c1c(O)c3c(c(O)c1C2=O)C[C@@](O)(C(=O)CO)C[C@@H]3O[C@H]1C[C@H](N)[C@H](O)[C@H](C)O1` [DOXORUBICIN], the IC50 was 0.03 µM with MDA-MB-231, 0.35 µM in the test on HT-29 and 0.022 µM with HT-1080 [1].

Turning to `Nn1c(-c2ccccc2)nc2c(-c3ccc(Cl)cc3)nc3ccc(Cl)cc3c2c1=O`, the Activity came out at 2.21% in the test on HT-1080 [2], 50.68% with HT-1080 [3], 26.86% in the test on HT-1080 [4] and 22.46% in the test on HT-1080 [5]. The IC50 stood at 15.8 µM in the test on MDA-MB-231, 4.68 µM with HT-29 and 2.9 µM in the test with HT-1080 [1].
